Measurements reported in ChEMBL document CHEMBL1629649, “Multiple regulatory pathways associated with high-level ciprofloxacin and multidrug resistance in Salmonella enterica serovar enteritidis: involvement of RamA and other global regulators” (2009).
Values after ≈ are worked out from the molar mass of the structure shown.

Assays:
Assay type in all cases: functional, Salmonella enterica subsp. enterica serovar Enteritidis
[1] = test system: Salmonella enteritidis; test: Antimicrobial activity against Salmonella enterica serovar enteritidis isolate CUH52 by Etest
[2] = test system: Salmonella enteritidis; test: Antimicrobial activity against acrB::aph-deficient Salmonella enterica serovar enteritidis isolate 5408 harboring gyrA D87Y mutant gene by Etest
In short: (§1)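 Deletions (acrB, marA, soxS or ramA) were moved from SL1344 mutants into the isolates by P22 phage transduction. Transductants were selected on LB agar with 50 µg/ml kanamycin, and insertion of the kanamycin resistance gene was confirmed by PCR. MICs were then determined by Etest.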

[3] = test system: Salmonella enteritidis; test: Antimicrobial activity against Salmonella enterica serovar enteritidis isolate 58 harboring gyrA D87Y mutant gene by Etest
[4] = test system: Salmonella enteritidis; test: Antimicrobial activity against acrB::aph-deficient ciprofloxacin-resistant Salmonella enterica serovar enteritidis isolate 104-cip harboring gyrA D87Y,S83F mutant gene by Etest; in short: as §1
[5] = test system: Salmonella enteritidis; test: Antimicrobial activity against acrB::aph-deficient Salmonella enterica serovar enteritidis isolate 104 harboring gyrA D87Y mutant gene by Etest; in short: as §1
[6] = test system: Salmonella enteritidis; test: Antimicrobial activity against Salmonella enterica serovar enteritidis isolate NCTC 13349 by Etest
[7] = test system: Salmonella enteritidis; test: Antimicrobial activity against Salmonella enterica serovar enteritidis isolate CUH48 by Etest
[8] = test system: Salmonella enteritidis; test: Antimicrobial activity against ciprofloxacin-resistant Salmonella enterica serovar enteritidis isolate 104-cip harboring gyrA gene by Etest
In short: (§2)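 Wild-type alleles of the target genes were carried on plasmids and introduced into the ciprofloxacin-selected mutants by electrotransformation. Transformants were selected on LB agar with 50 µg/ml kanamycin at 37°C overnight. Quinolone MICs of the transformants were read by Etest strips alongside those of the parent and mutant strains.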

[9] = test system: Salmonella enteritidis; test: Antimicrobial activity against marA::aph-deficient ciprofloxacin-resistant Salmonella enterica serovar enteritidis isolate 104-cip harboring gyrA D87Y,S83F mutant gene by Etest; in short: as §1
[10] = test system: Salmonella enteritidis; test: Antimicrobial activity against ciprofloxacin-resistant Salmonella enterica serovar enteritidis isolate 5408-cip harboring parE gene gyrA D87Y, gyrB E466D mutant gene by Etest; in short: as §2
[11] = test system: Salmonella enteritidis; test: Antimicrobial activity against acrB::aph-deficient Salmonella enterica serovar enteritidis isolate 51 harboring gyrA D87Y mutant gene by Etest; in short: as §1
[12] = test system: Salmonella enteritidis; test: Antimicrobial activity against acrB::aph-deficient ciprofloxacin-resistant Salmonella enterica serovar enteritidis isolate 5408-cip harboring gyrA D87Y, gyrB E466D, parE V461G mutant gene by Etest; in short: as §1
[13] = test system: Salmonella enteritidis; test: Antimicrobial activity against Salmonella enterica serovar enteritidis isolate 51 harboring gyrA D87Y mutant gene by Etest
[14] = test system: Salmonella enteritidis; test: Antimicrobial activity against Salmonella enterica serovar enteritidis isolate 5408 harboring gyrA gene by Etest
[15] = test system: Salmonella enteritidis; test: Antimicrobial activity against acrB::aph-deficient Salmonella enterica serovar enteritidis isolate CUH60 harboring gyrA D87Y mutant gene by Etest; in short: as §1
[16] = test system: Salmonella enteritidis; test: Antimicrobial activity against Salmonella enterica serovar enteritidis isolate 54 harboring gyrA D87Y mutant gene by Etest
[17] = test system: Salmonella enteritidis; test: Antimicrobial activity against Salmonella enterica serovar enteritidis isolate 104 harboring gyrA gene by Etest
[18] = test system: Salmonella enteritidis; test: Antimicrobial activity against ciprofloxacin-resistant Salmonella enterica serovar enteritidis isolate 5408-cip harboring gyrA gene, gyrB E466D, parE V461G mutant gene by Etest; in short: as §2
[19] = test system: Salmonella enteritidis; test: Antimicrobial activity against ramA::aph-deficient ciprofloxacin-resistant Salmonella enterica serovar enteritidis isolate 5408-cip harboring gyrA D87Y, gyrB E466D, parE V461G mutant gene by Etest; in short: as §1
[20] = test system: Salmonella enteritidis; test: Antimicrobial activity against acrB::aph-deficient Salmonella enterica serovar enteritidis isolate 4931 harboring gyrA D87Y mutant gene by Etest; in short: as §1
[21] = test system: Salmonella enteritidis; test: Antimicrobial activity against soxS::aph-deficient ciprofloxacin-resistant Salmonella enterica serovar enteritidis isolate 104-cip harboring gyrA D87Y,S83F mutant gene by Etest; in short: as §1
[22] = test system: Salmonella enteritidis; test: Antimicrobial activity against ciprofloxacin-resistant Salmonella enterica serovar enteritidis isolate 5408-cip harboring gyrB gene gyrA D87Y, parE V461G mutant gene by Etest; in short: as §2
[23] = test system: Salmonella enteritidis; test: Antimicrobial activity against Salmonella enterica serovar enteritidis isolate 5408 harboring gyrA D87Y mutant gene by Etest
[24] = test system: Salmonella enteritidis; test: Antimicrobial activity against ciprofloxacin-resistant Salmonella enterica serovar enteritidis isolate 5408-cip harboring gyrA D87Y, gyrB E466D, parE V461G mutant gene by Etest
[25] = test system: Salmonella enteritidis; test: Antimicrobial activity against Salmonella enterica serovar enteritidis isolate 104-cip harboring gyrA D87Y,S83F mutant gene by Etest
[26] = test system: Salmonella enteritidis; test: Antimicrobial activity against Salmonella enterica serovar enteritidis isolate 104 harboring gyrA D87Y mutant gene by Etest

Structure (SMILES)	MIC [4]	MIC [9]	MIC [12]	MIC [19]	MIC [21]	MIC [23]	MIC [24]	MIC [25]	MIC [26]	other results
O=C(O)c1cn(C2CC2)c2cc(N3CCNCC3)c(F)cc2c1=O [CIPROFLOXACIN]	0.38 µg/mL (≈ 1.15 µM)	4 µg/mL (≈ 12.1 µM)	0.5 µg/mL (≈ 1.51 µM)	4 µg/mL (≈ 12.1 µM)	1.5 µg/mL (≈ 4.53 µM)					MIC [1]: 0.016 µg/mL (≈ 0.0483 µM); MIC [2]: 0.047 µg/mL (≈ 0.142 µM); MIC [3]: 0.125 µg/mL (≈ 0.377 µM); MIC [5]: 0.032 µg/mL (≈ 0.0966 µM); MIC [6]: 0.023 µg/mL (≈ 0.0694 µM); MIC [7]: 0.016 µg/mL (≈ 0.0483 µM); MIC [8]: 0.094 µg/mL (≈ 0.284 µM); MIC [10]: > 32 µg/mL; MIC [11]: 0.032 µg/mL (≈ 0.0966 µM); MIC [13]: 0.19 µg/mL (≈ 0.573 µM); MIC [14]: 0.032 µg/mL (≈ 0.0966 µM); MIC [15]: 0.032 µg/mL (≈ 0.0966 µM); MIC [16]: 0.19 µg/mL (≈ 0.573 µM); MIC [17]: 0.047 µg/mL (≈ 0.142 µM); MIC [18]: 1 µg/mL (≈ 3.02 µM); MIC [20]: 0.047 µg/mL (≈ 0.142 µM); MIC [22]: 3 µg/mL (≈ 9.05 µM)
CC1(C)S[C@@H]2[C@H](NC(=O)[C@H](N)c3ccccc3)C(=O)N2[C@H]1C(=O)O [AMPICILLIN]	0.125 µg/mL (≈ 0.358 µM)	1.5 µg/mL (≈ 4.29 µM)	0.094 µg/mL (≈ 0.269 µM)	1 µg/mL (≈ 2.86 µM)	0.5 µg/mL (≈ 1.43 µM)	1 µg/mL (≈ 2.86 µM)	4 µg/mL (≈ 11.4 µM)	16 µg/mL (≈ 45.8 µM)	1 µg/mL (≈ 2.86 µM)	
O=C(N[C@H](CO)[C@H](O)c1ccc([N+](=O)[O-])cc1)C(Cl)Cl [CHLORAMPHENICOL]	0.75 µg/mL (≈ 2.32 µM)	3 µg/mL (≈ 9.28 µM)	0.5 µg/mL (≈ 1.55 µM)	3 µg/mL (≈ 9.28 µM)	1.5 µg/mL (≈ 4.64 µM)	3 µg/mL (≈ 9.28 µM)	16 µg/mL (≈ 49.5 µM)	96 µg/mL (≈ 297 µM)	2 µg/mL (≈ 6.19 µM)	
